Data set [1] addresses Transient receptor potential cation channel subfamily V member 4 (Mus musculus) (UniProt Q9EPK8). In words: Antagonist activity at mouse TRPV4 expressed in HEK293T cells assessed as inhibition of GSK-1016790A evoked currents at 3 to 10 uM -60 mV holding potential by whole-cell patch clamp assay. In kind it is cell-based. The method, boiled down:
(§1)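 Whole-cell voltage clamp of transiently transfected HEK293T cells co-expressing GFP, recorded 36-96 h post-transfection. Hold -60 mV; pipettes 3-7 MΩ. Bath 165 mM NaCl, 10 mM HEPES pH 7.3; pipette 140 mM KCl, 10 mM HEPES pH 7.3. Room temperature (~25 °C). IC50 from Hill fits of I/I0, the current ratio after vs before inhibitor; mean ± SEM.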

In data set [2] the test system is T1, Transient receptor potential cation channel subfamily V member 2 (Mus musculus), Q9WTR1 [L505T].
T1 sequence (whole entry): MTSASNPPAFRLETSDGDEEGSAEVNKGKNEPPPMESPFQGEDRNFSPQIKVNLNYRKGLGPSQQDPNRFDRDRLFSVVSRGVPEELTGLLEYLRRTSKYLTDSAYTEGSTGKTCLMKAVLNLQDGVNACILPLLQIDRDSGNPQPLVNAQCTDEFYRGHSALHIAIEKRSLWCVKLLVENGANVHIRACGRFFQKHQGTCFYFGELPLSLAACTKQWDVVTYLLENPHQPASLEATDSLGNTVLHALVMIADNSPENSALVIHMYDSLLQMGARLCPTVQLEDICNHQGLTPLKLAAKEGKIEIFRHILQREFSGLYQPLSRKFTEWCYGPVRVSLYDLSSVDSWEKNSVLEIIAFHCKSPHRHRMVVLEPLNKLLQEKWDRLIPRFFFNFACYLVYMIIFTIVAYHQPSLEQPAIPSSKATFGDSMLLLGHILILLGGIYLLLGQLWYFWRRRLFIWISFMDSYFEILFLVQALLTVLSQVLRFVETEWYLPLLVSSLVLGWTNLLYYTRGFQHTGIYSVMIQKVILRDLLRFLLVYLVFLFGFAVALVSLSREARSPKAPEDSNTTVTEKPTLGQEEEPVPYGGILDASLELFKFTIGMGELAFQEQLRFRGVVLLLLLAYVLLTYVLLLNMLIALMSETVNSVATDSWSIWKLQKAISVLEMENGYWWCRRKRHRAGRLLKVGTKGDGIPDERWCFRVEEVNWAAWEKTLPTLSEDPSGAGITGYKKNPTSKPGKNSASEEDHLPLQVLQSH
In words: Antagonist activity at mouse TRPV2 L505T mutant expressed in HEK293T cells assessed as inhibition of 2-APB evoked currents at -60 mV holding potential by whole-cell patch clamp assay. The class given is cell-based. The method, boiled down: as §1
Background: The patch-clamp technique gives a direct electrical read-out from membranes.

Data set [3] deals with Transient receptor potential cation channel subfamily V member 1 (Mus musculus), Q704Y3 [S513F,T551L]. The data set can be described thus: Antagonist activity at mouse TRPV1 S513F/T551L double mutant expressed in HEK293T cells assessed as inhibition of 2-APB evoked currents at 0.3 to 10 uM at -60 mV holding potential by whole-cell patch clamp assay. The class given is cell-based. The method, boiled down:
as §1

The subject of data set [4] is PC-3M. In words: Antimetastatic activity in human PC3M cells at 5 to 20 uM after 24 hrs by transwell migration assay. The class given is functional, cell-based. A digest of the protocol:
(§2)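 PC-3M cells kept in RPMI 1640 with 10% FBS at 37 °C, 5% CO2.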

In data set [5] the test system is PC-3M. The data set can be described thus: Cytotoxicity against human PC3M cells assessed as reduction in cell viability up to 20 uM after 48 hrs by SRB assay. In kind it is cell-based. The method, boiled down:
as §2
(In SRB staining, fixed cells bind dye roughly in proportion to their protein.)

The next data set is filed under the species Homo sapiens. The data set can be described thus: Inhibition of LPA-induced TRPV2/LPAR1 mediated cell migration in human PC3M cells at 0.1 uM after 24 hrs by transwell migration assay. The class given is cell-based.
A further data set is filed under the species Mus musculus. In words: Antagonist activity at mouse LPA-induced TRPV2/LPAR1 expressed in HEK293T cells assessed as inhibition of 2-APB evoked currents at 1 uM after 3 mins in presence of AM966 by whole-cell patch clamp assay. The class given is cell-based. The method, boiled down:
as §1

For data set [6], the target named is T2, Transient receptor potential cation channel subfamily V member 2 (Homo sapiens) (UniProt Q9Y5S1).
T2 sequence (whole entry): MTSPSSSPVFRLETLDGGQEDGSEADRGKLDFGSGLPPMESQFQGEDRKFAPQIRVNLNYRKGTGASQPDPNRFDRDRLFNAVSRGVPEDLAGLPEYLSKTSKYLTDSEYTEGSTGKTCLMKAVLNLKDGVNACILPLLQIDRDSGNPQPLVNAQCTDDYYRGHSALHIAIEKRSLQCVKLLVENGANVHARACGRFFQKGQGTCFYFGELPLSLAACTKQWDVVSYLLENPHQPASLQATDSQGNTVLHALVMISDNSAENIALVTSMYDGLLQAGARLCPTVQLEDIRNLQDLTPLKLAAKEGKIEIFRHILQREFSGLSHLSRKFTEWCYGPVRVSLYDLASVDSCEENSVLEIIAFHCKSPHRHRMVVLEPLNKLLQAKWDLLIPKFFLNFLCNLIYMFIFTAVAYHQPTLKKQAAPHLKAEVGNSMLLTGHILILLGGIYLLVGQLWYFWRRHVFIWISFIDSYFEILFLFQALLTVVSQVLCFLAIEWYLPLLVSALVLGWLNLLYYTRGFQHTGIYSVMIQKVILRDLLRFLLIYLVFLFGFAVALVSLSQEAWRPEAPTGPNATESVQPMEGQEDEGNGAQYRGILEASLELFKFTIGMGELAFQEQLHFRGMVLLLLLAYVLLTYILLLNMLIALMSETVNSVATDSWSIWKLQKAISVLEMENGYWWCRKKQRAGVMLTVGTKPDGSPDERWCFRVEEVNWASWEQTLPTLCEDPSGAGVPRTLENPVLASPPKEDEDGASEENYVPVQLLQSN
In words: Antagonist activity at TRPV2 in human PC3M cells assessed as inhibition of LPA-induced intracellular calcium levels at 100 uM Fluo-4 AM-based fluorescence assay. In kind it is cell-based. The method, boiled down:
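PC-3M cells cultured 24 h, loaded with 2 μM Fluo-4 AM in HBSS for 45 min at 37 °C, then compound added. Cytoplasmic Ca2+ rise read as relative fluorescence at ex 485 / em 525 nm.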
On the technique in general: Calcium flux is commonly read through the fluorescence of an indicator in the cells.

The source made the active and inactive calls. No cut-off for these calls is given here.

Sequence of Transient receptor potential cation channel subfamily V member 1 (Mus musculus), Q704Y3 [S513F,T551L] (Q704Y3 whole entry S513F/T551L): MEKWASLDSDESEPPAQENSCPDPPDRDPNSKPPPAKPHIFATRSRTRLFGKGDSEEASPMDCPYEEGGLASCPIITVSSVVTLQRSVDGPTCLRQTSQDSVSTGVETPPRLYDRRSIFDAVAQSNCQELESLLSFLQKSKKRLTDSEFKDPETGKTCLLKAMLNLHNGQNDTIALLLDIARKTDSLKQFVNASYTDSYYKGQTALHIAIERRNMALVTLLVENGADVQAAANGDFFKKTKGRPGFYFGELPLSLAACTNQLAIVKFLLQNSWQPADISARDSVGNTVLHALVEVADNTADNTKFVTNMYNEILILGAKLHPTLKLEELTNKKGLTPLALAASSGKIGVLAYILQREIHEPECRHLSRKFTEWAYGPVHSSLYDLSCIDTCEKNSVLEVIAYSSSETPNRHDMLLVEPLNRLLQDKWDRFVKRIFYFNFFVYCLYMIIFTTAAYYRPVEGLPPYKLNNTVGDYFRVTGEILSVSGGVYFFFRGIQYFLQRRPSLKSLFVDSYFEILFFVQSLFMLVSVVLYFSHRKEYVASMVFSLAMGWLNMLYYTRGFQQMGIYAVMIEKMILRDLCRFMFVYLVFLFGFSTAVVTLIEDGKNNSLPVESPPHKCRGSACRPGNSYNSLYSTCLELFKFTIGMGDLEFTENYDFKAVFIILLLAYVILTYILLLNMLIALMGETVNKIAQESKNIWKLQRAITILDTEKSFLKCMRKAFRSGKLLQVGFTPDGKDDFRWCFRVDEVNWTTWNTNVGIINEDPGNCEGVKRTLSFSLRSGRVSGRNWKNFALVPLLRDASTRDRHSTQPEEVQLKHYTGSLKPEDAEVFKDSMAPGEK
Sequence of Transient receptor potential cation channel subfamily V member 4 (Mus musculus) (Q9EPK8 whole entry): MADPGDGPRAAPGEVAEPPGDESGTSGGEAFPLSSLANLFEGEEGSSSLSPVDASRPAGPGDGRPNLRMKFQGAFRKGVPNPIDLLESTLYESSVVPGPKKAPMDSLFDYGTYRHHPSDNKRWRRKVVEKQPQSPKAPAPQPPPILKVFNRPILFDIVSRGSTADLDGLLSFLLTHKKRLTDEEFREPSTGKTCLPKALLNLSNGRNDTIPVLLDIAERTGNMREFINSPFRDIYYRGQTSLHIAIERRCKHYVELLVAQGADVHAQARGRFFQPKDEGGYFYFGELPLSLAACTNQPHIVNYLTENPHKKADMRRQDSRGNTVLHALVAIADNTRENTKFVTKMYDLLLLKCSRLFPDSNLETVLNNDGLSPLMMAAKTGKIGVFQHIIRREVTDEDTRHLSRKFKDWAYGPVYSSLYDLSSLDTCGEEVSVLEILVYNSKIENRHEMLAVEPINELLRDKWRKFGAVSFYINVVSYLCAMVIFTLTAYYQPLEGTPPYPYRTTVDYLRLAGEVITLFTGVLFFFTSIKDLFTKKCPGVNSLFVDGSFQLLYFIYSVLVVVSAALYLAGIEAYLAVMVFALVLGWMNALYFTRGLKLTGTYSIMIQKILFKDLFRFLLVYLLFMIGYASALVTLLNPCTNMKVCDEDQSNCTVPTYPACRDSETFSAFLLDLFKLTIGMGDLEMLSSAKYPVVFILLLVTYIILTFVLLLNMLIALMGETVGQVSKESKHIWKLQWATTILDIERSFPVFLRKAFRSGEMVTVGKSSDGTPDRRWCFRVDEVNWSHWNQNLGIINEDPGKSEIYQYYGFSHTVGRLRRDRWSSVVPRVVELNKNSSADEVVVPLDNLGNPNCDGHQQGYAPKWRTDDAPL

Turning to `CCCN(C)c1cc(C(F)(F)F)nc(SCCC(=O)NCc2ccco2)n1`, the inhibition entry (in data set [1]; in data set [2]; in the data set filed under Mus musculus) was “inactive” throughout. The inhibition entry (in data set [3]; in the data set filed under Homo sapiens; in data set [6]) was “Active” throughout. The result in the data set with PC-3M [4] was Active. The Activity result in the data set on PC-3M [5] is listed as “Non-Toxic”.

(Values after ChEMBL document CHEMBL4422635, “Structure-Based Discovery of a Subtype-Selective Inhibitor Targeting a Transient Receptor Potential Vanilloid Channel” (J Med Chem, 2019).)
